# Reference: ChEMBL document CHEMBL4765448, “Multiple biological active 4-aminopyrazoles containing trifluoromethyl and their 4-nitroso-precursors: Synthesis and evaluation” (Eur J Med Chem, 2020)
# Calls of active or inactive are those of the source. The rule behind the calls is not given here.
# Tested on: Mycobacterium tuberculosis
# Test: Antitubercular activity against Mycobacterium tuberculosis H37Rv
# Type: functional
# Details: not given
# Outline: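 Mycobacterium tuberculosis strain H37Rv; minimum inhibitory concentration (MIC) taken as the lowest level needed to inhibit bacterial growth; isoniazid and pyrazinamide served as reference drugs.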
row,Compound,MIC [µg/mL]
1,O=Nc1c(C(F)(F)F)n[nH]c1-c1cccs1,3.1
2,O=Nc1c(C(F)(F)F)n[nH]c1-c1ccccc1,0.36

# Tested on: Neisseria gonorrhoeae
# Test: Antibacterial activity against Neisseria gonorrhoeae
# Type: functional
# Details: not given
row,Compound,MIC [µg/mL]
1,Cl.Nc1c(C(F)(F)F)n[nH]c1-c1cccs1,62.5
2,O=Nc1c(C(F)(F)F)n[nH]c1-c1cccs1,62.5
3,O=Nc1c(C(F)(F)F)n[nH]c1-c1ccccc1,62.5

# Tested on: Escherichia coli
# Test: Antibacterial activity against Escherichia coli
# Type: functional
# Details: not given
row,Compound,MIC [µg/mL]
1,Cl.Nc1c(C(F)(F)F)n[nH]c1-c1cccs1,> 250
2,O=Nc1c(C(F)(F)F)n[nH]c1-c1cccs1,250
3,O=Nc1c(C(F)(F)F)n[nH]c1-c1ccccc1,62.5

# Tested on: Klebsiella pneumoniae
# Test: Antibacterial activity against Klebsiella pneumoniae
# Type: functional
# Details: not given
row,Compound,MIC [µg/mL]
1,Cl.Nc1c(C(F)(F)F)n[nH]c1-c1cccs1,> 250
2,O=Nc1c(C(F)(F)F)n[nH]c1-c1cccs1,500
3,O=Nc1c(C(F)(F)F)n[nH]c1-c1ccccc1,62.5

# Tested on: Citrobacter braakii
# Test: Antibacterial activity against Citrobacter braakii
# Type: functional
# Details: not given
row,Compound,MIC [µg/mL]
1,Cl.Nc1c(C(F)(F)F)n[nH]c1-c1cccs1,> 250
2,O=Nc1c(C(F)(F)F)n[nH]c1-c1cccs1,250
3,O=Nc1c(C(F)(F)F)n[nH]c1-c1ccccc1,62.5

# Tested on: Proteus vulgaris
# Test: Antibacterial activity against Proteus vulgaris
# Type: functional
# Details: not given
row,Compound,MIC [µg/mL]
1,Cl.Nc1c(C(F)(F)F)n[nH]c1-c1cccs1,> 250
2,O=Nc1c(C(F)(F)F)n[nH]c1-c1cccs1,31.2
3,O=Nc1c(C(F)(F)F)n[nH]c1-c1ccccc1,31.2

# Tested on: Serratia marcescens
# Test: Antibacterial activity against Serratia marcescens
# Type: functional
# Details: not given
row,Compound,MIC [µg/mL]
1,Cl.Nc1c(C(F)(F)F)n[nH]c1-c1cccs1,> 250
2,O=Nc1c(C(F)(F)F)n[nH]c1-c1cccs1,250
3,O=Nc1c(C(F)(F)F)n[nH]c1-c1ccccc1,62.5

# Tested on: Shigella flexneri
# Test: Antibacterial activity against Shigella flexneri
# Type: functional
# Details: not given
row,Compound,MIC [µg/mL]
1,Cl.Nc1c(C(F)(F)F)n[nH]c1-c1cccs1,> 250
2,O=Nc1c(C(F)(F)F)n[nH]c1-c1cccs1,500
3,O=Nc1c(C(F)(F)F)n[nH]c1-c1ccccc1,31.2

# Tested on: Pseudomonas aeruginosa
# Test: Antibacterial activity against Pseudomonas aeruginosa
# Type: functional
# Details: not given
row,Compound,MIC [µg/mL]
1,Cl.Nc1c(C(F)(F)F)n[nH]c1-c1cccs1,> 250
2,O=Nc1c(C(F)(F)F)n[nH]c1-c1cccs1,> 500
3,O=Nc1c(C(F)(F)F)n[nH]c1-c1ccccc1,125

# Tested on: Streptococcus pyogenes
# Test: Antibacterial activity against Streptococcus pyogenes
# Type: functional
# Details: not given
row,Compound,MIC [µg/mL]
1,Cl.Nc1c(C(F)(F)F)n[nH]c1-c1cccs1,> 250
2,O=Nc1c(C(F)(F)F)n[nH]c1-c1cccs1,7.8
3,O=Nc1c(C(F)(F)F)n[nH]c1-c1ccccc1,7.8

# Tested on: Staphylococcus aureus
# Test: Antibacterial activity against Staphylococcus aureus
# Type: functional
# Details: not given
row,Compound,MIC [µg/mL]
1,Cl.Nc1c(C(F)(F)F)n[nH]c1-c1cccs1,> 250
2,O=Nc1c(C(F)(F)F)n[nH]c1-c1cccs1,15.6
3,O=Nc1c(C(F)(F)F)n[nH]c1-c1ccccc1,31.2

# Tested on: Staphylococcus aureus
# Test: Antibacterial activity against methicillin resistant Staphylococcus aureus
# Type: functional
# Details: not given
row,Compound,MIC [µg/mL]
1,O=Nc1c(C(F)(F)F)n[nH]c1-c1cccs1,62.5
2,O=Nc1c(C(F)(F)F)n[nH]c1-c1ccccc1,62.5

# Tested on: Trichophyton rubrum
# Test: Antifungal activity against Trichophyton rubrum
# Type: functional
# Details: not given
row,Compound,MIC [µg/mL]
1,Cl.Nc1c(C(F)(F)F)n[nH]c1-c1cccs1,200
2,O=Nc1c(C(F)(F)F)n[nH]c1-c1cccs1,12.5
3,O=Nc1c(C(F)(F)F)n[nH]c1-c1ccccc1,> 200

# Tested on: Nannizzia gypsea
# Test: Antifungal activity against Trichophyton gypseum
# Type: functional
# Details: not given
row,Compound,MIC [µg/mL]
1,Cl.Nc1c(C(F)(F)F)n[nH]c1-c1cccs1,> 200
2,O=Nc1c(C(F)(F)F)n[nH]c1-c1cccs1,50
3,O=Nc1c(C(F)(F)F)n[nH]c1-c1ccccc1,> 200

# Tested on: Trichophyton tonsurans
# Test: Antifungal activity against Trichophyton tonsurans
# Type: functional
# Details: not given
row,Compound,MIC [µg/mL]
1,Cl.Nc1c(C(F)(F)F)n[nH]c1-c1cccs1,> 200
2,O=Nc1c(C(F)(F)F)n[nH]c1-c1cccs1,50
3,O=Nc1c(C(F)(F)F)n[nH]c1-c1ccccc1,> 200

# Tested on: Trichophyton violaceum
# Test: Antifungal activity against Trichophyton violaceum
# Type: functional
# Details: not given
row,Compound,MIC [µg/mL]
1,Cl.Nc1c(C(F)(F)F)n[nH]c1-c1cccs1,> 200
2,O=Nc1c(C(F)(F)F)n[nH]c1-c1ccccc1,> 200

# Tested on: Trichophyton interdigitale
# Test: Antifungal activity against Trichophyton mentagrophytes var. interdigitale
# Type: functional
# Details: not given
row,Compound,MIC [µg/mL]
1,Cl.Nc1c(C(F)(F)F)n[nH]c1-c1cccs1,> 200
2,O=Nc1c(C(F)(F)F)n[nH]c1-c1cccs1,50
3,O=Nc1c(C(F)(F)F)n[nH]c1-c1ccccc1,> 200

# Tested on: Epidermophyton floccosum
# Test: Antifungal activity against Epidermophyton floccosum
# Type: functional
# Details: not given
row,Compound,MIC [µg/mL]
1,Cl.Nc1c(C(F)(F)F)n[nH]c1-c1cccs1,200
2,O=Nc1c(C(F)(F)F)n[nH]c1-c1cccs1,50
3,O=Nc1c(C(F)(F)F)n[nH]c1-c1ccccc1,> 200

# Tested on: Microsporum canis
# Test: Antifungal activity against Microsporum canis
# Type: functional
# Details: not given
row,Compound,MIC [µg/mL]
1,Cl.Nc1c(C(F)(F)F)n[nH]c1-c1cccs1,200
2,O=Nc1c(C(F)(F)F)n[nH]c1-c1cccs1,25
3,O=Nc1c(C(F)(F)F)n[nH]c1-c1ccccc1,> 200

# Tested on: Candida albicans
# Test: Antifungal activity against Candida albicans
# Type: functional
# Details: not given
row,Compound,MIC [µg/mL]
1,Cl.Nc1c(C(F)(F)F)n[nH]c1-c1cccs1,> 200
2,O=Nc1c(C(F)(F)F)n[nH]c1-c1cccs1,50
3,O=Nc1c(C(F)(F)F)n[nH]c1-c1ccccc1,100

# Tested on: not listed separately
# Test: Drug metabolism assessed as nitric oxide release in absence of rat plasma by Griess reagent based assay
# Type: cell-free
# Details: not given
row,Compound,Drug metabolism
1,O=Nc1c(C(F)(F)F)n[nH]c1-c1cccs1,Metabolite not detected

# Tested on: not listed separately
# Test: Antioxidant activity assessed as trolox equivalent of ABTS radical scavenging activity measured after 1 hr by UV-vis spectrophotometric method
# Type: functional
# Details: not given
# Outline: (§1)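 ABTS cation-radical decolorization was read spectrophotometrically as the fall in absorbance after 1 h. Trolox was the reference. TEAC was taken as the ratio of concentration-response slopes, test/Trolox, and IC50 was also derived. Data are mean ± SEM, n = 3.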
row,Compound,Activity
1,O=Nc1c(C(F)(F)F)n[nH]c1-c1cccs1,0.02 equiv
2,O=Nc1c(C(F)(F)F)n[nH]c1-c1ccccc1,inactive

# Tested on: not listed separately
# Test: Antioxidant activity assessed as ABTS radical scavenging activity measured after 1 hr by UV-vis spectrophotometric method
# Type: functional
# Details: not given
# Outline: as §1
row,Compound,IC50 [µM]
1,Cl.Nc1c(C(F)(F)F)n[nH]c1-c1cccs1,13.3

# Tested on: not listed separately
# Test: Antioxidant activity assessed as AAPH scavenging activity by measuring residual fluorescence at 10 uM measured at 1 min interval for 30 mins by ORAC fluorescein assay relative to control
# Type: functional
# Details: not given
# Outline: (§2)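 ORAC-FL assay with fluorescein as the probe and AAPH as the peroxyl radical generator. The loss of fluorescence over time was followed, and the result is given as % fluorescence restored at 10 and 50 µM. Each value is the mean of two independent experiments.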
row,Compound,Activity [%]
1,O=Nc1c(C(F)(F)F)n[nH]c1-c1cccs1,-56.2
2,O=Nc1c(C(F)(F)F)n[nH]c1-c1ccccc1,-80.4

# Tested on: not listed separately
# Test: Antioxidant activity assessed as AAPH scavenging activity by measuring residual fluorescence at 50 uM measured at 1 min interval for 30 mins by ORAC fluorescein assay relative to control
# Type: functional
# Details: not given
# Outline: as §2
row,Compound,Activity [%]
1,O=Nc1c(C(F)(F)F)n[nH]c1-c1cccs1,-98.7
2,O=Nc1c(C(F)(F)F)n[nH]c1-c1ccccc1,-119

# Tested on: Erythrocyte
# Test: Antioxidant activity in human erythrocytes assessed as protection against AAPH-induced hemolysis at 50 uM preincubated for 20 mins followed by AAPH addition and measured after 2 hrs by spectrophotometric method relative to control
# Type: functional
# Details: time 140 min, 2.333 h
# Outline: (§3)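 Erythrocyte hemolysis assay with AAPH as the free-radical initiator, testing 50 and 400 µM. Results are expressed as relative protection of membranes against oxidative damage, each the mean of two independent experiments.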
row,Compound,fold change (FC)
1,O=Nc1c(C(F)(F)F)n[nH]c1-c1cccs1,1.18
2,O=Nc1c(C(F)(F)F)n[nH]c1-c1ccccc1,0.99

# Tested on: Erythrocyte
# Test: Antioxidant activity in human erythrocytes assessed as protection against AAPH-induced hemolysis at 400 uM preincubated for 20 mins followed by AAPH addition and measured after 2 hrs by spectrophotometric method relative to control
# Type: functional
# Details: time 140 min, 2.333 h
# Outline: as §3
row,Compound,fold change (FC)
1,O=Nc1c(C(F)(F)F)n[nH]c1-c1cccs1,1.12
2,O=Nc1c(C(F)(F)F)n[nH]c1-c1ccccc1,1.05

# Tested on: HeLa
# Test: Cytotoxicity against human HeLa cells
# Type: functional, cell-based
# Details: not given
row,Compound,Activity
1,O=Nc1c(C(F)(F)F)n[nH]c1-c1ccccc1,Dose-dependent effect

# Same assay, conditions: Homo sapiens, HeLa; read-out: IC50
row,Compound,IC50 [µM]
1,O=Nc1c(C(F)(F)F)n[nH]c1-c1ccccc1,1.86

# Tested on: NHDF
# Test: Cytotoxicity against HDF cells
# Type: cell-based, Homo sapiens
# Details: Homo sapiens, NHDF; read-out: IC50
row,Compound,IC50 [µM]
1,O=Nc1c(C(F)(F)F)n[nH]c1-c1ccccc1,1.42

# Tested on: not listed separately
# Test: Selectivity index, ratio of IC50 for HDF cells to IC50 for human HeLa cells
# Type: toxicity
# Details: HDF cells versus HeLa cells, read-out: Ratio IC50
row,Compound,selectivity ratio
1,O=Nc1c(C(F)(F)F)n[nH]c1-c1ccccc1,0.76

# Tested on: Rattus norvegicus
# Test: Antiinflammatory activity in rat model of carrageenan-induced paw edema assessed as inhibition of hind paw swelling at 15 mg/kg, ip measured after 1 hr relative to control
# Type: functional
# Details: not given
row,Compound,inhibition
1,O=Nc1c(C(F)(F)F)n[nH]c1-c1ccccc1,inactive

# Tested on: Rattus norvegicus
# Test: Antiinflammatory activity in rat model of carrageenan-induced paw edema assessed as inhibition of hind paw swelling at 15 mg/kg, ip measured after 3 hrs relative to control
# Type: functional
# Details: not given
row,Compound,inhibition in vivo at 15 mg/kg [%]
1,O=Nc1c(C(F)(F)F)n[nH]c1-c1ccccc1,32

# Tested on: Rattus norvegicus
# Test: Analgesic activity in rat assessed as prolongation of latency period at 15 mg/kg, ip measured after 1 hr by hot-plate test relative to control
# Type: functional
# Details: not given
# Outline: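 Hot-plate test in rats. Compounds were given by intraperitoneal injection. Latency was read at 1 h and, for some compounds, also at 2 h after dosing. Results are expressed as % prolongation of the latent period versus vehicle-treated control. Significance was given as p-values.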
row,Compound,Activity [%]
1,O=Nc1c(C(F)(F)F)n[nH]c1-c1ccccc1,51.7

# Tested on: Rattus norvegicus
# Test: Antiinflammatory activity in rat model of carrageenan-induced paw edema assessed as inhibition of hind paw swelling at 15 mg/kg, ip measured after 5 hrs
# Type: functional, organism-based
# Details: not given
row,Compound,Activity
1,O=Nc1c(C(F)(F)F)n[nH]c1-c1cccs1,Active
2,O=Nc1c(C(F)(F)F)n[nH]c1-c1ccccc1,Active

# Tested on: not listed separately
# Test: Acute toxicity in mouse at 150 mg/kg, ip administered as single dose
# Type: organism-based
# Details: in vivo
# Outline: (§4)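 Mice, single intraperitoneal dose, following OECD Guideline for testing of chemicals; three mice per dose level; doses tested 10–300 mg/kg. Read-out is the number of survivors out of 3, used to estimate the expected LD50 range.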
row,Compound,Activity
1,Cl.Nc1c(C(F)(F)F)n[nH]c1-c1cccs1,Toxic

# Tested on: not listed separately
# Test: Acute toxicity in mouse at 75 mg/kg, ip administered as single dose
# Type: organism-based
# Details: in vivo
# Outline: as §4
row,Compound,Activity
1,Cl.Nc1c(C(F)(F)F)n[nH]c1-c1cccs1,Toxic
2,O=Nc1c(C(F)(F)F)n[nH]c1-c1cccs1,Toxic

# Tested on: not listed separately
# Test: Acute toxicity in mouse at 10 mg/kg, ip administered as single dose
# Type: organism-based
# Details: in vivo
# Outline: as §4
row,Compound,Activity
1,Cl.Nc1c(C(F)(F)F)n[nH]c1-c1cccs1,Non-Toxic
